Measurements: ChEMBL document CHEMBL1124479, “N-[(arylmethoxy)phenyl] and N-[(arylmethoxy)naphthyl] sulfonamides: potent orally active leukotriene D4 antagonists of novel structure” (J Med Chem, 1989)
One block for each compound: values may come before it.

Legend:
[1] = system: Cavia porcellus; assay: Inhibition of Leukotriene D4 induced bronchoconstriction when compound was administered perorally at a dose of 25 mg/kg in guinea pig; type: functional; details: route oral
Summary of the method: (§1)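 Single-dose screen in guinea pigs, with n animals per group. Significance versus control used a two-tailed Student's t test (p < 0.05), or one-way ANOVA with contrasts based on each treatment's difference from its own control mean.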

[2] = system: Cavia porcellus; assay: Inhibition of ovalbumin-induced bronchoconstriction when compound was administered perorally at a dose of 25 mg/kg in guinea pig; type: functional; details: route oral; summary of the method: as §1
[3] = system: Cavia porcellus; assay: Inhibition of ovalbumin-induced bronchoconstriction when compound was administered intraduodenally at a dose of 25 mg/kg in guinea pig; type: functional; details: route intraduodenal; summary of the method: as §1
[4] = system: Cavia porcellus; assay: Inhibitory dose of the intraduodenally administered compound (10 min before giving agonist)that produced a 50% inhibition of ovalbumin induced bronchoconstriction in guinea pigs; type: functional; details: intraduodenal, read-out: ID50 (the source's name)
Summary of the method: (§2)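 Guinea pigs, intraduodenal dosing, with LTD4 or ovalbumin challenge. ID50 is the dose of antagonist giving 50% inhibition of the induced bronchoconstriction.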

[5] = system: Cavia porcellus; assay: Inhibition of Leukotriene D4 induced bronchoconstriction in guinea pig by 50 mg/kg i.d.; details: at 50 mg/kg
[6] = biological target: T1, Cyclooxygenase (Rattus norvegicus, UniProt P35355+Q63921); assay: Inhibitory concentration to inhibit Prostaglandin G/H synthase in the rat; type: protein assay
T1 sequence (P35355 whole entry): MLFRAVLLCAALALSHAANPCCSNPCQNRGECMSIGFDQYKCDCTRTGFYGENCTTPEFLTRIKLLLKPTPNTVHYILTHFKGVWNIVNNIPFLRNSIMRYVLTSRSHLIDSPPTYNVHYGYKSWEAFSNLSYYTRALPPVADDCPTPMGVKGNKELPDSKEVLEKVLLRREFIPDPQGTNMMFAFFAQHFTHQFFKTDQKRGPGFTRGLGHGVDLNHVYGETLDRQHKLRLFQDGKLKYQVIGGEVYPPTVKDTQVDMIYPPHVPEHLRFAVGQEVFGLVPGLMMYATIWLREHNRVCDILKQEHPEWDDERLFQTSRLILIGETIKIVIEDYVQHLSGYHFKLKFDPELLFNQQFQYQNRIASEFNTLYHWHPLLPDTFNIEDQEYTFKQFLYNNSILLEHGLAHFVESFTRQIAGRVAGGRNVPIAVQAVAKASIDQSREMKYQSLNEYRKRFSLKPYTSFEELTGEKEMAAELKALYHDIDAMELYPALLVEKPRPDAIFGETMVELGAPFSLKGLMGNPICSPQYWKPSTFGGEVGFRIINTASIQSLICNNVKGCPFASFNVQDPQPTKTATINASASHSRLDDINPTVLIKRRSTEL
T1 sequence (Q63921 whole entry): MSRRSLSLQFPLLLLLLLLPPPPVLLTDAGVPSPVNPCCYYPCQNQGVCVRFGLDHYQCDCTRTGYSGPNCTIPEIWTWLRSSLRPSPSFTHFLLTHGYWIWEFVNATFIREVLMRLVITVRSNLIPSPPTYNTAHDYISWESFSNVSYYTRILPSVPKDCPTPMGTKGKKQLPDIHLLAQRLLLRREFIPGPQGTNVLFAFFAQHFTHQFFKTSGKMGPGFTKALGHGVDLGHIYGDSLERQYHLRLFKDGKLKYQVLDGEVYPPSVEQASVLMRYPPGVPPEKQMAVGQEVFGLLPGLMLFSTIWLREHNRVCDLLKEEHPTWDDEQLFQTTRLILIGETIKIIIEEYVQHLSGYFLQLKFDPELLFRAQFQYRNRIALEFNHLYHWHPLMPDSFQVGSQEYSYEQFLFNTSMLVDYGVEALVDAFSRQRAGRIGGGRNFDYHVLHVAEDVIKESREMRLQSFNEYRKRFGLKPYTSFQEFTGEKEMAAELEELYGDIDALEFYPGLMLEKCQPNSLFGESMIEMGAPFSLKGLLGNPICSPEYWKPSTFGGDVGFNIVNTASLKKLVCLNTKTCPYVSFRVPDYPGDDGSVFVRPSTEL
Summary of the method: (§3)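 Rat PMN assay, measuring 5-lipoxygenase and cyclooxygenase activity. IC50 values are in μM.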

[7] = system: Cavia porcellus; assay: Relative inhibitor potency of the intragastrically administered compound with Wy-48,252 against ovalbumin induced bronchoconstriction in guinea pigs; type: functional
Summary of the method: (§4)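 Intragastric dosing of awake guinea pigs 120 min before agonist (95 min before anesthetic), with LTD4 or ovalbumin challenge.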

[8] = system: Cavia porcellus; assay: Relative inhibitor potency of the intragastrically administered compound with Wy-48,252 against leukotriene D4 induced bronchoconstriction in guinea pigs; type: functional; summary of the method: as §4
[9] = system: Cavia porcellus; assay: Relative inhibitor potency of the intraduodenally administered compound with Wy-48,252 against leukotrien D4 induced bronchoconstriction in guinea pigs; type: functional
[10] = system: Cavia porcellus; assay: Inhibition of ovalbumin-induced bronchoconstriction when compound was administered intraduodenally at a dose of 50 mg/kg in guinea pig; type: functional; details: route intraduodenal; summary of the method: as §1
[11] = biological target: T2, Polyunsaturated fatty acid 5-lipoxygenase (Rattus norvegicus, UniProt P12527); assay: Inhibitory concentration to inhibit 5-lipoxygenase in the rat; summary of the method: as §3
T2 sequence (P12527 whole entry): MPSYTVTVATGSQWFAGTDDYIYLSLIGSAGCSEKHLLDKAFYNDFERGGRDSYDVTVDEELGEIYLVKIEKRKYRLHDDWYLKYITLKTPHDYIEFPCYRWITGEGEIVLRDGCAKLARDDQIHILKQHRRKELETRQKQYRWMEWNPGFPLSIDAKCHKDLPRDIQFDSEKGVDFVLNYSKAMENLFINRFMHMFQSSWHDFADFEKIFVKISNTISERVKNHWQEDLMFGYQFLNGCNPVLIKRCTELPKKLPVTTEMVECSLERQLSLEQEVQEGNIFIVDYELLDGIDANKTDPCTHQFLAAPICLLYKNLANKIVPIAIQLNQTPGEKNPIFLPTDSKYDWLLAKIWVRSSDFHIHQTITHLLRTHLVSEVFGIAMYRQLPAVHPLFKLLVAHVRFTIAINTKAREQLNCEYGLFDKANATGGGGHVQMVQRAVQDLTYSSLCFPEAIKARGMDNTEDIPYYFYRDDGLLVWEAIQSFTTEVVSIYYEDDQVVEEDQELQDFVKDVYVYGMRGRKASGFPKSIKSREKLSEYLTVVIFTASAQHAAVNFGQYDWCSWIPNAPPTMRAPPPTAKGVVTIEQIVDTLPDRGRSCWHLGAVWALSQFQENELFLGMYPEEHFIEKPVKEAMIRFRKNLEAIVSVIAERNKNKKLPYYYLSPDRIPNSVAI

[12] = system: Rattus norvegicus; assay: Percent inhibition of compound (50 mg/kg) in the rat carrageenan paw edema assay; type: functional
Summary of the method: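 Rat carrageenan paw edema, with compound given intragastrically. Read-out is percent inhibition of edema.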

[13] = system: Cavia porcellus; assay: Relative inhibitor potency of the intraduodenally administered compound with Wy-48,252 against lovalbumininduced bronchoconstriction in guinea pigs; type: functional
[14] = system: Cavia porcellus; assay: Inhibitory dose of the intragastrically administered compound (120 min before giving agonist) that produced a 50% inhibition of ovalbumin induced bronchoconstriction in guinea pigs; type: functional; details: po, read-out: ID50 (the source's name)
Summary of the method: (§5)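 Guinea pigs, awake, dosed intragastrically 120 min before agonist challenge (95 min before anesthetic). The LTD4 challenge was given intravenously; ovalbumin served as antigen. ID50 is the dose giving 50% inhibition of LTD4- or ovalbumin-induced bronchoconstriction.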

[15] = system: Cavia porcellus; assay: Inhibitory dose of the intragastrically administered compound (120 min before giving agonist) that produced a 50% inhibition of leukotriene D4 induced bronchoconstriction in guinea pigs; type: functional; details: po, read-out: ID50 (the source's name); summary of the method: as §5
[16] = system: Mus musculus; assay: Percent inhibition of TPA-induced inflammation at 1 mg/ear in the mouse ear edema; type: functional
[17] = Disassociation constant was determined; type: ADME
Summary of the method: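 Isolated guinea pig trachea, pretreated with indomethacin and L-cysteine, contracted with LTD4. Antagonism was expressed as a pKB value.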

[18] = system: Cavia porcellus; assay: Inhibition of ovalbumin-induced bronchoconstriction when compound was administered perorally at a dose of 50 mg/kg in guinea pig; type: functional; details: route oral; summary of the method: as §1
[19] = system: Cavia porcellus; assay: Inhibitory dose of intraduodenally administered compound (10 min before giving agonist) that produced a 50% inhibition of leukotriene D4 induced bronchoconstriction in guinea pig; type: functional; details: intraduodenal, read-out: ID50 (the source's name); summary of the method: as §2
[20] = system: Cavia porcellus; assay: Inhibitory dose of the intraduodenally administered compound (10 min before giving agonist) that produced a 50% inhibition of ovalbumin induced bronchoconstriction in guinea pigs; type: functional; details: intraduodenal, read-out: ID50 (the source's name); summary of the method: as §2
[21] = system: Cavia porcellus; assay: Inhibitory dose of the intraduodenally administered compound (10 min before giving agonist) that produced a 50% inhibition of leukotriene D4 induced bronchoconstriction in guinea pigs; type: functional; details: intraduodenal, read-out: ID50 (the source's name); summary of the method: as §2
[22] = system: Cavia porcellus; assay: Relative inhibitor potency of the intraduodenally administered compound with Wy-48,252 against ovalbumin induced bronchoconstriction in guinea pigs; type: functional

SMILES: O=S(=O)(Nc1cccc(OCc2ncc3ccccc3n2)c1)C(F)(F)F
inhibition in vivo at 25 mg/kg [1]: 97%
inhibition in vivo at 25 mg/kg [2]: 23%
inhibition in vivo at 25 mg/kg [3]: 78%

inhibition [5]: 99%
IC50 [6]: 11900 nM
IC50 [11]: 230 nM
pKB [17]: 7.04
SMILES: O=S(=O)(Nc1ccc2ccc(OCc3ccc4ccccc4n3)cc2c1)C(F)(F)F
ED50 [4]: 0.46 mg/kg
Relative inhibitor potency [7]: 6
Relative inhibitor potency [8]: 128
Relative inhibitor potency [9]: 4
inhibition in vivo at 50 mg/kg [10]: 86%
Inhibition [12]: 63%
Relative inhibitor potency [13]: 41
ED50 [14]: 6.1 mg/kg
ED50 [15]: 0.25 mg/kg
Inhibition [16]: 34%
inhibition in vivo at 50 mg/kg [18]: 83%
ED50 [19]: 1.4 mg/kg

SMILES: CCCc1c(OCCCCc2nnn[nH]2)ccc(C(C)=O)c1O [TOMELUKAST]
ED50 [20]: 19 mg/kg
Relative inhibitor potency [7]: 1
Relative inhibitor potency [8]: 1
Relative inhibitor potency [9]: 1
ED50 [14]: 38 mg/kg
ED50 [21]: 6 mg/kg
ED50 [15]: 32 mg/kg
Relative inhibitor potency [22]: 1
